Here are results for 18 compounds from ChEMBL document CHEMBL1138711, “1,2,3,4-Tetrahydroquinoline-containing alphaVbeta3 integrin antagonists with enhanced oral bioavailability” (Bioorg Med Chem Lett, 2004).

By IC50 is commonly meant the midpoint of a concentration-inhibition curve. A higher IC50 goes with a need for much substance. By bioavailability is commonly meant dose-corrected exposure relative to a reference, in per cent. A lower bioavailability goes with poor availability. A word on the Cmax: it is the highest concentration seen after dosing. As a reminder, the half-life is the time needed for the level to fall by half in the phase considered. By Tmax is commonly meant the time from dosing to the highest level.

The structures appear in SMILES notation.

For data set [1], the target named is Integrin alpha-V/beta-5 (Homo sapiens, UniProt P06756+P18084). The data set can be described thus: Inhibitory concentration for human vitronectin binding to immobilized alphaV-beta5 integrin. In kind it is protein-complex assay.
Data set [2] addresses Integrin alpha-IIb/beta-3 (Homo sapiens, UniProt P05106+P08514). The data set can be described thus: Inhibitory concentration for biotinylated fibrinogen binding to immobilized alpha IIb beta-3 integrin. The format is protein-complex assay.
Data set [3] can be described thus: Oral bioavailability in rat. In kind it is ADME, organism-based. As to conditions: in vivo. Summed up:
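Rats dosed orally at 10 mg/kg (N = 4) and intravenously at 2 mg/kg (N = 4) unless otherwise noted. The oral vehicle was D5W (5% dextrose) adjusted to pH 2 with 0.1 N HCl. Plasma drug levels were measured by LC/MS, and bioavailability was derived by comparing oral with intravenous exposure.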

Data set [4] deals with Integrin alpha-V/beta-3 (Homo sapiens, UniProt P05106+P06756). The data set can be described thus: Inhibitory concentration for human vitronectin binding to immobilized alphaV-beta3 integrin. In kind it is protein-complex assay.
Data set [5] in a line: Maximum plasma concentration when administered perorally at 30 mg/kg dose. In kind it is ADME, organism-based. Further details: dose 30 mg/kg, route oral. Particulars: rat, po.
Data set [6] in a line: Plasma half-life when administered perorally at 30 mg/kg dose. In kind it is ADME, organism-based. Further details: dose 30 mg/kg, route oral. As to conditions: rat, po.
A short description of data set [7]: Time to reach maximum plasma concentration when administered perorally at 15 mg/kg dose in rat. Set-up: dose 15 mg/kg, route oral. As to conditions: po. In kind it is ADME, organism-based.
Data set [8] is described as follows: Maximum plasma concentration when administered perorally at 15 mg/kg dose in rat. The format is ADME, organism-based. Set-up: dose 15 mg/kg, route oral. Particulars: po.
Data set [9] in a line: Plasma half-life when administered perorally at 10 mg/kg dose. As to conditions: rat, in vivo, po.

Integrin alpha-IIb/beta-3, sequence (P05106 27-788 limits assumed): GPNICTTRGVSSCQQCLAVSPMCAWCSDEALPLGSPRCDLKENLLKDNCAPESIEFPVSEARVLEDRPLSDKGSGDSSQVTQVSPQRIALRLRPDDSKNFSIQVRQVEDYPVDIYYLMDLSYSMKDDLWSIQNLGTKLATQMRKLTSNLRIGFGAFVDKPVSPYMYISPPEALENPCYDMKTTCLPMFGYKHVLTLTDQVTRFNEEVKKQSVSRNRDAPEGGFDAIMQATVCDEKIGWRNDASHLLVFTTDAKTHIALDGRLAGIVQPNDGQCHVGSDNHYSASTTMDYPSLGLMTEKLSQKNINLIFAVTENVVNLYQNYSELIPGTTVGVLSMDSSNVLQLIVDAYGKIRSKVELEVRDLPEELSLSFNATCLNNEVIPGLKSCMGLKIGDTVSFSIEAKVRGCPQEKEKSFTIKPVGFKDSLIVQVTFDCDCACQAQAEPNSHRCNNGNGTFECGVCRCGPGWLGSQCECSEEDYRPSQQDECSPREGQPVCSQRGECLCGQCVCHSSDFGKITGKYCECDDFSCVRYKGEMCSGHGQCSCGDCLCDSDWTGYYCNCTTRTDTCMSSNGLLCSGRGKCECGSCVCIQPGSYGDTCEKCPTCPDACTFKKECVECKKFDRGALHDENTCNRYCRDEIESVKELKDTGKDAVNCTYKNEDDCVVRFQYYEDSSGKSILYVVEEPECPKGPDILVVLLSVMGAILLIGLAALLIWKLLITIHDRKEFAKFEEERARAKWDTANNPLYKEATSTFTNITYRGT
Integrin alpha-IIb/beta-3, sequence (P08514 32-887 limits assumed): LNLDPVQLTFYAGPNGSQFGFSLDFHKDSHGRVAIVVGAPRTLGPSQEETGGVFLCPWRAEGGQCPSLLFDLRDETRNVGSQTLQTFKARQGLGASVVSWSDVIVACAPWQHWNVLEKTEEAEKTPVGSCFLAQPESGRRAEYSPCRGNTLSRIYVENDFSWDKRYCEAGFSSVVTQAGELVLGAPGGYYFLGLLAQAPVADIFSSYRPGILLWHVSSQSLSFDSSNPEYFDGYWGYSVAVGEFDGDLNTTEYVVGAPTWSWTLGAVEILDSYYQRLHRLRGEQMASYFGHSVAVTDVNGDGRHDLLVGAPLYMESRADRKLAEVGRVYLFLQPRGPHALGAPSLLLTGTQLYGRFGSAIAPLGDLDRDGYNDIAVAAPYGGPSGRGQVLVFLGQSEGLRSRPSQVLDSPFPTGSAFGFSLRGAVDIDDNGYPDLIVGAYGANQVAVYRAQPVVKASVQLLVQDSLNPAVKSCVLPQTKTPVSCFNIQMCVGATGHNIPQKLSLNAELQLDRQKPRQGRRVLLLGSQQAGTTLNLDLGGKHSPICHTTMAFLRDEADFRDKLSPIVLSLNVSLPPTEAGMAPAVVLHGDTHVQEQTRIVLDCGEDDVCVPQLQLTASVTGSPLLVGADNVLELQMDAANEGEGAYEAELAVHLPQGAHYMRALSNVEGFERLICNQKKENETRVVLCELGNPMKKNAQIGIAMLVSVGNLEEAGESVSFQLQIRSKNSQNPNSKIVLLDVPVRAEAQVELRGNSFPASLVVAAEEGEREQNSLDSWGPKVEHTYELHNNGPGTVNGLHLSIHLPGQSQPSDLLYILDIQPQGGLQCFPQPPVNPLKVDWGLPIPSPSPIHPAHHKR
Integrin alpha-IIb/beta-3, sequence (P08514 891-1039 limits assumed): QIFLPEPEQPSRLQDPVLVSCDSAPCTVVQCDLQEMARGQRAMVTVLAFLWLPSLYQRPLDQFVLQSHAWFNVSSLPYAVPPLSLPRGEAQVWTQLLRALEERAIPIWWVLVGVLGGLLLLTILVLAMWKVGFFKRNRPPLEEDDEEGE
Integrin alpha-V/beta-3, sequence (P05106 27-788 limits assumed): as the sequence (P05106 27-788 limits assumed) above
Integrin alpha-V/beta-3, sequence (P06756 31-889 limits assumed): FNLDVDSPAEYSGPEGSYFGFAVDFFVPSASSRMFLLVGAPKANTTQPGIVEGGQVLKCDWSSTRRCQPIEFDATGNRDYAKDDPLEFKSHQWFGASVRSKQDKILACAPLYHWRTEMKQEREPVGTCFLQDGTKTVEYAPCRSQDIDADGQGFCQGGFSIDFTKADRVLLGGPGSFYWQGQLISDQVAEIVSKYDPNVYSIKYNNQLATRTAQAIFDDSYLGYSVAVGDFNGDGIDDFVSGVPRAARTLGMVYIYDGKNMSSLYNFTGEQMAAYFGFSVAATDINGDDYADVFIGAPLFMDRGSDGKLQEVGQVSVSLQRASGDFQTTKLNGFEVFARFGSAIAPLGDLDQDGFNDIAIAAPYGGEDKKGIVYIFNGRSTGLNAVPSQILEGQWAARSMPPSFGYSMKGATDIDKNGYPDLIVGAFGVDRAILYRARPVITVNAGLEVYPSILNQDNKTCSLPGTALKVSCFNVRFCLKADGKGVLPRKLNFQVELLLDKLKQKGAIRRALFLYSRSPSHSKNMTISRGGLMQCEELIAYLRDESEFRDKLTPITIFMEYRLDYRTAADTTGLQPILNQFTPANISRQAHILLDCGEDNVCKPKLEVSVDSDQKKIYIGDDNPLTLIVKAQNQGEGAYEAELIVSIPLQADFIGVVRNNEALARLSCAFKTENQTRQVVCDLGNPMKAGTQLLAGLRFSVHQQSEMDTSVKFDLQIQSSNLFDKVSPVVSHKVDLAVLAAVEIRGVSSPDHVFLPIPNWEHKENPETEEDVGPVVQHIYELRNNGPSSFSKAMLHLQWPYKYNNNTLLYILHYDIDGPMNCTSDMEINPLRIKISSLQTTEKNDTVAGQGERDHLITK
Integrin alpha-V/beta-3, sequence (P06756 891-1048 limits assumed): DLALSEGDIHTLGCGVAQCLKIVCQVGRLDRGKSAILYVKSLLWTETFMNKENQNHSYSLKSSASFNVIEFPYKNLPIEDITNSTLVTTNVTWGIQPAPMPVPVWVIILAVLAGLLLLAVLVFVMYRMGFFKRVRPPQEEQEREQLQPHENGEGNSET
Integrin alpha-V/beta-5, sequence (P06756 31-889 limits assumed): as the sequence (P06756 31-889 limits assumed) above
Integrin alpha-V/beta-5, sequence (P06756 891-1048 limits assumed): as the sequence (P06756 891-1048 limits assumed) above
Integrin alpha-V/beta-5, sequence (P18084 24-799 limits assumed): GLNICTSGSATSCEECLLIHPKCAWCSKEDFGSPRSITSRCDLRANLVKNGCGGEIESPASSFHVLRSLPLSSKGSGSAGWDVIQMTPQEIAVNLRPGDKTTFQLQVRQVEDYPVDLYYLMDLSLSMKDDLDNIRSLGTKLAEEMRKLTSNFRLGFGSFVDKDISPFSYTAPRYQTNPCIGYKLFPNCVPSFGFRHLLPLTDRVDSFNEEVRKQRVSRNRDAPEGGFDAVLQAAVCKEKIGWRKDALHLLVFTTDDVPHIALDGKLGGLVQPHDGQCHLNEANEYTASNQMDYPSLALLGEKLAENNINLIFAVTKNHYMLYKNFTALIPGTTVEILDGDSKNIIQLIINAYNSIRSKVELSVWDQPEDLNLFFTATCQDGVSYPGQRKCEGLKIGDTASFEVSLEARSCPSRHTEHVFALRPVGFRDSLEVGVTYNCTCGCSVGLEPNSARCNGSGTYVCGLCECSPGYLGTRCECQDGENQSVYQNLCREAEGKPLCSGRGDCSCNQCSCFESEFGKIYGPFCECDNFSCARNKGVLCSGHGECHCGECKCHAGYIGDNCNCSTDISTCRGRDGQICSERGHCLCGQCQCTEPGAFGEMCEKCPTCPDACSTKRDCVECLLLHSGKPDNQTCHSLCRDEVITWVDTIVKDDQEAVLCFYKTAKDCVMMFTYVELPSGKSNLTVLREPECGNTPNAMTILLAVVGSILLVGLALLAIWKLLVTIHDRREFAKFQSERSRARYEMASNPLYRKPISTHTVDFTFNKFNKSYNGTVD

Take `O=C(O)C[C@H](c1cnc2ccccc2c1)C1CCN(C(=O)CCCc2ccc3c(n2)NCCC3)CC1`: the values for the half-inhibitory concentration (IC50) in [1], in data set [2] and in data set [4] were 36 nM, 870 nM and 0.5 nM, respectively. For the same compound, the bioavailability in data set [3] was 1%.

For `O=C(O)C[C@@H](CC1CCN(C(=O)CCc2ccc3c(n2)NCCC3)CC1)c1cnc2ccccc2c1`, in [5] (plasma), the peak level (Cmax) was 500 nM. In addition, the results for the concentration for half-maximal inhibition (IC50) in data set [1], in [2] and in data set [4] were 2.2 nM, 1100 nM and 0.8 nM, respectively. In data set [6], this compound gave a half-life of 3 h. This compound also gave a bioavailability in [3] of 4%.

Consider `O=C(O)C[C@H](NC(=O)C1CCN(C(=O)CCc2ccc3c(n2)NCCC3)CC1)c1cnc2ccccc2c1`, for which the IC50 in data set [1] came to 270 nM; in [2], 2900 nM; in data set [4], 2.6 nM.

As to `O=C(O)C[C@H](NC(=O)C1CCN(C(=O)CCCNC2=NCCN2)CC1)c1cnc2ccccc2c1`, the concentration in data set [5] (plasma) peaked (Cmax) at 800 nM. The IC50 in [1] amounted to 470 nM; in [2] it was 170 nM; in data set [4] it was 3.6 nM. Further, in data set [6], the half-life is 7 h. In data set [3], this compound had a bioavailability of 4%.

With `O=C(O)C[C@@H]1Cc2ccc(OCCCNc3ccccn3)cc2Cc2ccccc21`, the IC50 in data set [1] worked out at 2.9 nM; in data set [2], 1200 nM; in [4] it was 4 nM.

In the case of `O=C(O)C[C@@H](C1CCN(C(=O)CCCc2ccc3c(n2)NCCC3)CC1)C1CNc2ccccc2C1` (mixture of isomers), the half-maximal inhibitory concentration (IC50) in [1] is 260 nM; in data set [2], 15000 nM; in [4], 3.7 nM. This compound also showed a F in [3] of 100%.

For the compound `O=C(O)CC(CC1CCN(C(=O)CCc2ccc3c(n2)NCCC3)CC1)C1CNc2ccccc2C1` (racemic), in [7], the time of peak concentration (Tmax) is 2 h. Moreover, the Cmax in data set [8] was 21000 nM. In addition, the 50% inhibitory concentration (IC50) in data set [2] is 14000 nM.

Turning to `CN1CC(C(CC(=O)O)CC2CCN(C(=O)CCc3ccc4c(n3)NCCC4)CC2)Cc2ccccc21` (racemic), the concentration for half-maximal inhibition (IC50) was 180 nM in [1], more than 50000 nM in data set [2] and 49 nM in data set [4].

In the case of `O=C(O)C[C@@H](C1CCN(C(=O)CCCc2ccc3c(n2)NCCC3)CC1)C1CNc2ccccc2C1` (single isomer, unassigned; isomer b), the IC50 was 2500 nM in data set [1], more than 50000 nM in [2] and 70 nM in data set [4].

Compound `O=C(O)C[C@@H](C1CCN(C(=O)CCCc2ccc3c(n2)NCCC3)CC1)C1CNc2ccccc2C1` (single isomer, unassigned; isomer d) yielded a T1/2 in data set [9] of 1 h. In addition, the concentration in data set [5] (in vivo) peaked (Cmax) at 58000 nM. Moreover, the figures for the IC50 in data set [1], in data set [2] and in data set [4] were 160 nM, 17000 nM and 5.4 nM, respectively. Also, the F in data set [3] is given as 52%.

With `O=C(O)C[C@@H](CC1CCN(C(=O)CCc2ccc3c(n2)NCCC3)CC1)c1cnc2c(c1)CCCC2` (stereo in doubt; 28), the IC50 was determined as 11 nM in data set [1], 3000 nM in [2] and 1.6 nM in data set [4]. In [3], this compound registered an F of 0%.

For the compound `COc1ccc([C@@H](CC(=O)O)CC2CCN(C(=O)CCc3ccc4c(n3)NCCC4)CC2)cn1` (stereo in doubt; 34), the highest level in data set [5] (in vivo) (Cmax) was 900 nM. The IC50 amounted to 2.7 nM in [1], 6100 nM in data set [2] and 0.7 nM in data set [4]. This compound also yielded a F in data set [3] of 8%.

In [5] (in vivo), `COc1ccc([C@@H](CC(=O)O)CC2CCN(C(=O)CCc3ccc4c(n3)NCCC4)CC2)cn1` (stereo in doubt; form 1) yielded a Cmax of 100 nM. Besides, the IC50 came out at 3.1 nM in [1], 1800 nM in [2] and 0.4 nM in [4]. This compound gave a half-life in data set [6] of 2 h. The same compound returned a F in data set [3] of 2%.

Turning to `O=C(O)C[C@@H](C1CCN(C(=O)CCCc2ccc3c(n2)NCCC3)CC1)C1CNc2ccccc2C1` (stereo in doubt; form 1), the concentration in data set [5] (in vivo) peaked (Cmax) at 8000 nM. For the same compound, the results for the IC50 in data set [1], in data set [2] and in [4] were 44 nM, 13000 nM and 1.6 nM, respectively. The half-life in data set [6] was 2 h. Moreover, the F in data set [3] was determined as 46%.

As for `O=C(O)C[C@@H](CC1CCN(C(=O)CCc2ccc3c(n2)NCCC3)CC1)c1cnc2c(c1)CCCC2` (stereo in doubt; form 1), the IC50 in data set [1] is 1000 nM; in [2], more than 50000 nM; in [4], 26 nM.

As to `COc1ccc([C@@H](CC(=O)O)CC2CCN(C(=O)CCc3ccc4c(n3)NCCC4)CC2)cn1` (stereo in doubt; form 2), the concentration for half-maximal inhibition (IC50) in [1] was 98 nM; in [2] it was more than 50000 nM; in data set [4] it was 16 nM.

For the compound `O=C(O)C[C@@H](C1CCN(C(=O)CCCc2ccc3c(n2)NCCC3)CC1)C1CNc2ccccc2C1` (stereo in doubt; form 2), the half-maximal inhibitory concentration (IC50) in data set [1] was 1500 nM; in data set [2], more than 50000 nM; in data set [4], 100 nM.

Consider `O=C(O)C[C@@H](CC1CCN(C(=O)CCc2ccc3c(n2)NCCC3)CC1)c1cnc2c(c1)CCCC2` (stereo in doubt; form 4), for which the concentration for half-maximal inhibition (IC50) is 2200 nM in data set [1], more than 50000 nM in data set [2] and 52 nM in [4].
